Laboratory results as given in ChEMBL document CHEMBL3739264, “Synthesis and bio-evaluation of novel quinolino-stilbene derivatives as potential anticancer agents” (Bioorg Med Chem, 2015).
pIC50: −log10 of the molar value. The source made the active and inactive calls. The rule behind the calls is not given here.

Tests used:
[1] = Cell cycle arrest in human MCF10A cells assessed as accumulation at S phase at 6 uM after 48 hrs by flow cytometry analysis relative to control; assay type: functional, cell-based; conditions: MCF-10A
Summary of the method: (§1)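 About 1 × 10^6 cells per plate seeded overnight, then treated with compound and harvested at set times. Cells fixed in 75% ethanol at -20°C for 12-24 h and stained 1 h with 100 µg/ml PI, 100 µg/ml RNase A and 0.3% NP-40 in PBS. DNA content measured by flow cytometry; phase fractions compared with sham-treated cells.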

MDA-MB-231 [2] = assay: Cell cycle arrest in human MDA-MB-231 cells assessed as accumulation at S phase at 6 uM after 24 hrs by flow cytometry analysis relative to control; assay type: functional; summary of the method: as §1
HeLa [3] = assay: Induction of DNA damage in human HeLa cells at 6 uM after 48 hrs by immunostaining; assay type: functional, cell-based
Summary of the method: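 γH2A.X (phospho-Ser139) immunostaining, with HeLa at 6 µM for 24 or 48 h and MDA-MB468 at 1 µM. Cells on coverslips fixed and permeabilized in ice-cold methanol at -20°C. Blocked in 1% FBS, primary antibody 1:200 overnight at 4°C, then fluorophore-conjugated secondary 1 h. DNA counterstained with DRAQ5.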

[4] = Cell cycle arrest in human MCF10A cells assessed as accumulation at G0-G1 phase at 6 uM after 48 hrs by flow cytometry analysis relative to control; assay type: functional, cell-based; conditions: MCF-10A; summary of the method: as §1
HeLa [5] = assay: Increase of histone 3 phosphorylation at Ser10 level in human HeLa cells at 6 uM after 48 hrs by Western blot analysis; assay type: functional, cell-based
Summary of the method: (§2)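 HeLa cells were sham-treated or given 6 µM and collected at set times. Lysed on ice in Tris pH 7.4/NaCl/EDTA/1% Triton X-100 with PMSF and protease inhibitors. 30-40 µg protein run on 8 or 10% gels, blotted to PVDF, probed overnight at 4°C and detected by ECL. Band levels normalized to GAPDH.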

MDA-MB-231 [6] = assay: Cell cycle arrest in human MDA-MB-231 cells assessed as accumulation at S phase at 6 uM after 48 hrs by flow cytometry analysis relative to control; assay type: functional; summary of the method: as §1
MDA-MB-231 [7] = assay: Cell cycle arrest in human MDA-MB-231 cells assessed as accumulation at G2/M phase at 6 uM after 72 hrs by flow cytometry analysis relative to control; assay type: functional; summary of the method: as §1
HeLa [8] = assay: Decrease of Wee-1 level in human HeLa cells at 6 uM after 48 hrs by Western blot analysis
HeLa [9] = assay: Cell cycle arrest in human HeLa cells assessed as accumulation at G0-G1 phase at 6 uM after 12 hrs by flow cytometry analysis relative to control; assay type: functional; summary of the method: as §1
MDA-MB-231 [10] = assay: Cell cycle arrest in human MDA-MB-231 cells assessed as accumulation at S phase at 6 uM after 12 hrs by flow cytometry analysis relative to control; assay type: functional; summary of the method: as §1
HeLa [11] = assay: Cell cycle arrest in human HeLa cells assessed as accumulation at G0-G1 phase at 6 uM after 24 hrs by flow cytometry analysis relative to control; assay type: functional; summary of the method: as §1
MDA-MB-231 [12] = assay: Cell cycle arrest in human MDA-MB-231 cells assessed as accumulation at G0-G1 phase at 6 uM after 12 hrs by flow cytometry analysis relative to control; assay type: functional; summary of the method: as §1
HeLa [13] = assay: Induction of apoptosis in human HeLa cells assessed as popcorn like morphology at 6 uM after 48 hrs by time lapse microscopy analysis; assay type: functional, cell-based
Summary of the method: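 Treated HeLa cells were followed by time-lapse microscopy, with images taken at set time points.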

MDA-MB-231 [14] = assay: Cell cycle arrest in human MDA-MB-231 cells assessed as accumulation at G0-G1 phase at 6 uM after 72 hrs by flow cytometry analysis relative to control; assay type: functional; summary of the method: as §1
HeLa [15] = assay: Induction of mitosis arrest in human HeLa cells assessed as disoriented tubulin structure at 6 uM after 12 hrs using DAPI staining by immunofluorescence microscopic analysis; assay type: functional, cell-based
Summary of the method: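 HeLa cells on coverslips treated 12 h, fixed in ice-cold methanol at -20°C. Stained with anti-α-tubulin and anti-lamin A (primary 1:200 overnight at 4°C, fluorescent secondary 1 h) and DAPI for DNA. Mitotic morphology scored by fluorescence microscopy.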

HeLa [16] = assay: Increase of cyclin-B level in human HeLa cells at 6 uM after 48 hrs by Western blot analysis; assay type: functional, cell-based; summary of the method: as §2
MDA-MB-231 [17] = assay: Cell cycle arrest in human MDA-MB-231 cells assessed as accumulation at G2/M phase at 6 uM after 24 hrs by flow cytometry analysis relative to control; assay type: functional; summary of the method: as §1
MCF7 = assay: Antiproliferative activity against human MCF7 cells after 72 hrs by SRB assay; assay type: functional, cell-based; conditions: MCF7, 72 h
Summary of the method: (§3)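 Cells seeded at 4,000-5,000/well for 16 h, then exposed 72 h to serial dilutions of compound in DMSO; sham DMSO as 100% and TCA-treated wells as 0%. IC50 from sigmoidal dose-response curves; two biological replicates, four technical each.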

MDA-MB-231 [18] = assay: Cell cycle arrest in human MDA-MB-231 cells assessed as accumulation at G2/M phase at 6 uM after 12 hrs by flow cytometry analysis relative to control; assay type: functional; summary of the method: as §1
MDA-MB-231 [19] = assay: Antiproliferative activity against human MDA-MB-231 cells after 72 hrs by SRB assay; assay type: functional, cell-based; conditions: MDA-MB-231, 72 h
Summary of the method: as §3, with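 “0%. Fixed in 10% TCA at 4°C for 1 h, stained with 0.4% SRB for 30 min, dye solubilised in 10 mmol Tris pH 10.5, read at 540 nm.” for “0%.”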

MDA-MB-231 [20] = assay: Cell cycle arrest in human MDA-MB-231 cells assessed as accumulation at G0-G1 phase at 6 uM after 48 hrs by flow cytometry analysis relative to control; assay type: functional; summary of the method: as §1
HeLa [21] = assay: Cell cycle arrest in human HeLa cells assessed as accumulation at sub-G1 phase at 6 uM after 12 hrs by flow cytometry analysis relative to control; assay type: functional; summary of the method: as §1
[22] = Cell cycle arrest in human MCF10A cells assessed as accumulation at G2/M phase at 6 uM after 72 hrs by flow cytometry analysis relative to control; assay type: functional, cell-based; conditions: MCF-10A; summary of the method: as §1
HeLa [23] = assay: Cell cycle arrest in human HeLa cells assessed as accumulation at S phase at 6 uM after 12 hrs by flow cytometry analysis relative to control; assay type: functional; summary of the method: as §1
HeLa [24] = assay: Cell cycle arrest in human HeLa cells assessed as accumulation at S phase at 6 uM after 24 hrs by flow cytometry analysis relative to control; assay type: functional; summary of the method: as §1
HeLa [25] = assay: Cell cycle arrest in human HeLa cells assessed as accumulation at G2/M phase at 6 uM after 24 hrs by flow cytometry analysis relative to control; assay type: functional; summary of the method: as §1
[26] = Cell cycle arrest in human MCF10A cells assessed as accumulation at G0-G1 phase at 6 uM after 12 hrs by flow cytometry analysis relative to control; assay type: functional, cell-based; conditions: MCF-10A; summary of the method: as §1
[27] = Cell cycle arrest in human MCF10A cells assessed as accumulation at G2/M phase at 6 uM after 12 hrs by flow cytometry analysis relative to control; assay type: functional, cell-based; conditions: MCF-10A; summary of the method: as §1

In the case of `FC(F)(F)c1cccc(/C=C\c2cc3ccccc3nc2Cl)c1`, the Activity [1] was 17.9%, the Activity (MDA-MB-231 [2]) was 10.8% and the Activity (HeLa [3]) was “inactive”. For the same compound, the Activity [4] was 63.6%, the Activity (HeLa [5]) was “Active” and the Activity (MDA-MB-231 [6]) was 15.4%. The Activity (MDA-MB-231 [7]) was 14.4%, the Activity (HeLa [8]) was “Active” and the Activity (HeLa [9]) was 8%. It also gave an Activity (MDA-MB-231 [10]) of 18.2%, an Activity (HeLa [11]) of 16.2% and an Activity (MDA-MB-231 [12]) of 22.2%. The Activity (HeLa [13]) was “Active”, the Activity (MDA-MB-231 [14]) was 34.6% and the Activity (HeLa [15]) was “Active”. For the same compound, the Activity (HeLa [16]) was “Active”, the Activity (MDA-MB-231 [17]) was 38.3% and the pIC50 (MCF7) was 5.45. For the same compound, the Activity (MDA-MB-231 [18]) was 47.4%, the pIC50 (MDA-MB-231 [19]) was 5.43 and the Activity (MDA-MB-231 [20]) was 36.3%. It also gave an Activity (HeLa [21]) of 3.6%, an Activity [22] of 4.9% and an Activity (HeLa [23]) of 8.9%. It also gave an Activity (HeLa [24]) of 8.1%, an Activity (HeLa [25]) of 56.9% and an Activity [26] of 31.3%. It also gave an Activity [27] of 11.4%.
